ChEMBL document CHEMBL4229446, “Development of Novel Monoamine Oxidase-B (MAO-B) Inhibitors with Reduced Blood-Brain Barrier Permeability for the Potential Management of Noncentral Nervous System (CNS) Diseases” (J Med Chem, 2018)

Assays:
[1] = biological target: T1, Amine oxidase [flavin-containing] A (Homo sapiens, UniProt P21397); assay: Inhibition of human recombinant MAO-A expressed in baculovirus infected BTI-TN-5B1-4 insect cells using tyramine as substrate preincubated for 1 hr followed by substrate addition and measured after 30 mins by resazurin dye-based fluorescence assay
T1 sequence (P21397 whole entry): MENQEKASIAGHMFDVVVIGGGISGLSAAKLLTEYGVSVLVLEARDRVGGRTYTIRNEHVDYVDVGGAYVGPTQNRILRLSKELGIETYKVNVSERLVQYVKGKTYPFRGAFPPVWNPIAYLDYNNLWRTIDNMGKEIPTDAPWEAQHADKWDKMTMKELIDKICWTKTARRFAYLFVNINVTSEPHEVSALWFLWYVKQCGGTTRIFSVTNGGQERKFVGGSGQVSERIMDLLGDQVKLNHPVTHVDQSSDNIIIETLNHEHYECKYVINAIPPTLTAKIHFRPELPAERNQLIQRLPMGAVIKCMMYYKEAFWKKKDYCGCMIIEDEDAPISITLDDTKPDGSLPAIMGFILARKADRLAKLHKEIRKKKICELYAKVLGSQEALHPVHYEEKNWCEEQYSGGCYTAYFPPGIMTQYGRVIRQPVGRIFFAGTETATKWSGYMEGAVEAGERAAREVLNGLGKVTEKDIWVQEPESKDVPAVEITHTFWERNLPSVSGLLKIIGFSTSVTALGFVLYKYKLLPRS

[2] = Apparent half-life of the terminal disposition phase in C57BL/6 mouse plasma at 23.4 mg/kg, iv administered as single dose measured 24 hrs by UPLC-MS/MS analysis; type: ADME, organism-based; settings: read-out: t1/2 lambda z (converted)
Outline: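 21 animals dosed at 0 min, 3 killed per time point (0, 5, 15, 30 min, 1, 4, 24 h). Plasma extracted by protein precipitation/phospholipid removal. Brain homogenized in 50 mM ammonium formate, then extracted in acidified organic solvent. Both quantified by UPLC-MS/MS (MRM), brain ng/g taken as ng/mL. Noncompartmental analysis. Kp = AUClast brain/plasma.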

Mus musculus [3] = assay: Acute toxicity in C57BL/6 mouse assessed as abnormal clinical signs at […], sc administered as single dose measured after 24 hrs post-injection; type: organism-based; settings: in vivo
[4] = Metabolic stability in human plasma assessed as parent compound remaining at 5 uM after 4 hrs by UPLC-MS/MS analysis; type: ADME, cell-free; settings: read-out: Stability
Outline: (§1)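 Compound at 5 μM was incubated in mouse or human plasma at 37 °C with shaking. Sampled at 0, 5, 15, 30, 60, 120 and 240 min and stopped with ice-cold acetonitrile/0.1% formic acid containing internal standard. Supernatants analysed by UPLC-MS/MS for parent remaining. Run in triplicate.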

P-gp (MDR1) = assay: Efflux ratio of apparent permeability in MDCK2-MDR1 cells at 10 uM after 1 hr in absence of P-gp inhibitor verapamil by UPLC-MS/MS analysis; type: ADME, cell-based, Canis lupus familiaris; settings: dog, MDCK-MDR1
Outline: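 MDCK-WT (MEM-α/10% FBS) or MDCK-MDR1 II (DMEM/10% FBS) cells were grown 3 days on 12-well transwells. Integrity was checked by TEER and 100 μM Lucifer yellow. Cells were washed in HBSS/10 mM HEPES. Compound at 10 μM was added apically or basally, in triplicate, ±100 μM verapamil. Receiver sampled at 1 h by UPLC-MS/MS. Efflux ratio = Papp B→A / Papp A→B.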

[5] = Efflux ratio of apparent permeability in MDCK-WT cells at 10 uM after 1 hr in absence of P-gp inhibitor verapamil by UPLC-MS/MS analysis; settings: dog
[6] = Metabolic stability in mouse liver microsomes assessed as parent compound remaining at 1 uM after 60 mins in presence of NADPH by UPLC-MS/MS analysis; type: ADME, microsome; settings: read-out: Stability
Outline: (§2)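 Compound at 1 μM with 0.5 mg/mL mouse or human liver microsomes in 100 mM potassium phosphate pH 7.4, 3.3 mM MgCl2, 1 mM NADPH, at 37 °C. Started with NADPH; minus-NADPH control run. Stopped at 0, 5, 15, 30, 45 and 60 min with acetonitrile/formic acid plus internal standard. Parent remaining by UPLC-MS/MS, in triplicate.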

Mus musculus [7] = assay: Acute toxicity in C57BL/6 mouse assessed as abnormal clinical signs at […], po administered as single dose measured after 24 hrs post-injection; type: organism-based; settings: in vivo
Mus musculus [8] = assay: Acute toxicity in C57BL/6 mouse assessed as abnormal clinical signs at […], iv administered as single dose measured after 24 hrs post-injection; type: organism-based; settings: in vivo
[9] = Metabolic stability in cryopreserved mouse hepatocytes assessed as parent compound remaining at 1 uM after 60 mins by UPLC-MS/MS analysis; type: ADME, cell-based, Hepatocyte; settings: read-out: Stability
[10] = Metabolic stability in mouse plasma assessed as parent compound remaining at 5 uM after 4 hrs by UPLC-MS/MS analysis; type: ADME, cell-free; settings: read-out: Stability; outline: as §1
[11] = Metabolic stability in human liver microsomes assessed as parent compound remaining at 1 uM after 60 mins by UPLC-MS/MS analysis; type: ADME, microsome; settings: liver microsomes, read-out: Stability; outline: as §2
[12] = AUClast in C57BL/6 mouse plasma at 24.5 mg/kg, iv administered as single dose measured 24 hrs by UPLC-MS/MS analysis; type: ADME, organism-based; set-up: dose 24.5 mg/kg, time 0 - last, route intravenous
Outline: (§3)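 21 animals dosed at 0 min, 3 sacrificed at each of 0, 5, 15, 30 min, 1, 4 and 24 h. Plasma was extracted by protein precipitation with phospholipid removal. Brain was weighed, bead-homogenised in 50 mM ammonium formate and extracted in acidified organic solvent. Quantified by UPLC-MS/MS (MRM). Brain ng/g taken as ng/mL. Parameters came from noncompartmental analysis. Kp = AUClast brain/plasma.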

[13] = Tmax in C57BL/6 mouse plasma at 24.5 mg/kg, sc administered as single dose measured 24 hrs by UPLC-MS/MS analysis; type: ADME, organism-based
Outline: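 Plasma extracted by protein precipitation/phospholipid removal and measured by UPLC-MS/MS (MRM). Parameters by noncompartmental analysis, omitting values outside quantification limits or undetected.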

[14] = Cmax in C57BL/6 mouse brain at 24.5 mg/kg, iv administered as single dose measured 24 hrs by UPLC-MS/MS analysis; type: ADME, organism-based; set-up: dose 24.5 mg/kg, route intravenous; outline: as §3
[15] = AUClast in C57BL/6 mouse brain at 24.5 mg/kg, po administered as single dose measured 24 hrs by UPLC-MS/MS analysis; type: ADME, organism-based; set-up: dose 24.5 mg/kg, route oral, time 0 - last
Outline: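 15 animals dosed, 3 sacrificed at each of 1, 2, 4, 6 and 24 h. Plasma and brain homogenate were extracted and quantified by UPLC-MS/MS. Parameters came from noncompartmental analysis. Values above or below the limit of quantification, or undetected, were omitted. Kp = AUClast brain/plasma.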

[16] = Tmax in C57BL/6 mouse brain at 24.5 mg/kg, sc administered as single dose measured 24 hrs by UPLC-MS/MS analysis; type: ADME, organism-based
Outline: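 Brain portion homogenised in 50 mM ammonium formate with beads, acidified organic extraction, UPLC-MS/MS. ng/g read as ng/mL. Noncompartmental analysis; values above or below quantification limit, or undetected, excluded.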

CN(CC(=O)O)[C@H](CC#N)Cc1ccc(OCc2ccc(Cl)c(Cl)c2)cc1
IC50 [1]: 126 µM | half-life [2]: 0.74 h | Activity (Mus musculus [3]): Non-Toxic | remaining at 4 h, 5 µM [4]: ≥ 75% | efflux ratio at 1 h, 10 µM (P-gp (MDR1)): 1.14 | efflux ratio at 1 h, 10 µM [5]: 1.07 | remaining at 1 h, 1 µM [6]: 39% | Activity (Mus musculus [7]): Non-Toxic | Activity (Mus musculus [8]): Non-Toxic | remaining at 1 h, 1 µM [9]: 64% | remaining at 4 h, 5 µM [10]: ≥ 75% | remaining at 1 h, 1 µM [11]: ≥ 90%

C[C@H](Cc1ccc(OCc2ccc(Br)c(Cl)c2)cc1)N(C)CC(=O)O
IC50 [1]: > 50 µM | Activity (Mus musculus [3]): Non-Toxic | remaining at 4 h, 5 µM [4]: ≥ 75% | efflux ratio at 1 h, 10 µM (P-gp (MDR1)): 2.12 | efflux ratio at 1 h, 10 µM [5]: 1.33 | AUC(0-t) at 24 h [12]: 94800 ng·h/mL | remaining at 1 h, 1 µM [6]: 93.4% | Activity (Mus musculus [7]): Non-Toxic | Activity (Mus musculus [8]): Non-Toxic | remaining at 1 h, 1 µM [9]: ≥ 90% | remaining at 4 h, 5 µM [10]: ≥ 75% | Tmax [13]: 2 h | Cmax [14]: 653 ng/mL | remaining at 1 h, 1 µM [11]: ≥ 90% | AUC(0-t) at 24 h [15]: 12600 ng·h/mL | Tmax [16]: 6 h
